≈ marks a conversion by molar mass, not a printed value.
Tests used:
Matrilysin = biological target: T1, Matrilysin (Homo sapiens, UniProt P09237); assay: Inhibition of MMP7 by fluorimetric assay
T1 sequence (P09237 whole entry): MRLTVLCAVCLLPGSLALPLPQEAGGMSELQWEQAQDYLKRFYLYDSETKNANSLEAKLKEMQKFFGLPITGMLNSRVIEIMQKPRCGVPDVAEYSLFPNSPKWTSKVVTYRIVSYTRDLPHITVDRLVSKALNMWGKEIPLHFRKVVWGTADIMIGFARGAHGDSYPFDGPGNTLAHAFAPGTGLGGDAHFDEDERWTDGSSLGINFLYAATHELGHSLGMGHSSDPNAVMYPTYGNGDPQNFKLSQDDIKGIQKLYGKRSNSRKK
Method in brief: (§1)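 Enzyme source was the catalytic domain of each MMP. Inhibition was reported as Ki values.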

Interstitial collagenase = biological target: T2, Interstitial collagenase (Homo sapiens, UniProt P03956); assay: Inhibition of MMP1 by fluorimetric assay; method in brief: as §1
T2 sequence (P03956 whole entry): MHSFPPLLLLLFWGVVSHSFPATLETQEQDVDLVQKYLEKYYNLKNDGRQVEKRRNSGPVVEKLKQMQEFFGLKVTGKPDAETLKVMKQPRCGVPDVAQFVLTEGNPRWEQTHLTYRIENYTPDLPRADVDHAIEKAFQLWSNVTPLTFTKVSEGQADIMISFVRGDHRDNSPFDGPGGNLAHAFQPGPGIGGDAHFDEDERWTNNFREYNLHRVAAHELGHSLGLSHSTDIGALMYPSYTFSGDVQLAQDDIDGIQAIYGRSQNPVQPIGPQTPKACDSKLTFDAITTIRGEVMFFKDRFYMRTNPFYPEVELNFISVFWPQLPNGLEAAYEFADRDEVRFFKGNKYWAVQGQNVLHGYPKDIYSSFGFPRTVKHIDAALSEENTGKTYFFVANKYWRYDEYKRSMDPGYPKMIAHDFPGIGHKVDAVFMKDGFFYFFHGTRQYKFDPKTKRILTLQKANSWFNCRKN

Neutrophil collagenase = Neutrophil collagenase (Homo sapiens, UniProt P22894); assay: Inhibition of MMP8 by fluorimetric assay; method in brief: as §1
[1] = Solubility of the compound in water; format: physicochemical
Collagenase 3 = Collagenase 3 (Homo sapiens, UniProt P45452); assay: Inhibition of MMP13 by fluorimetric assay; method in brief: as §1
[2] = biological target: Macrophage metalloelastase (Homo sapiens, UniProt P39900); assay: Inhibition of MMP12 by fluorimetric assay; method in brief: as §1
Macrophage metalloelastase, sequence (P39900 whole entry): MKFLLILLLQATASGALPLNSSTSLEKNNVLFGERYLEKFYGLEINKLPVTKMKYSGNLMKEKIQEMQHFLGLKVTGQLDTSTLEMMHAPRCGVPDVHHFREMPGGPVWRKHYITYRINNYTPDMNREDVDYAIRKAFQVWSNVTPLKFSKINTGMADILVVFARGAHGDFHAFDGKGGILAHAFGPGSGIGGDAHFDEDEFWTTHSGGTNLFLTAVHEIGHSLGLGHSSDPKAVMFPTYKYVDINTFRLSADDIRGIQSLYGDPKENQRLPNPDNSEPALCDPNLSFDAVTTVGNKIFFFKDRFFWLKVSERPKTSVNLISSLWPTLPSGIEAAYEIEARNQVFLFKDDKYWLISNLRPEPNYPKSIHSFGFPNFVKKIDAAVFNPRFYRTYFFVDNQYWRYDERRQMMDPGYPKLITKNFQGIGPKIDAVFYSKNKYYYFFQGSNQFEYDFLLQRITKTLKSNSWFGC

Neutrophil collagenase, sequence (P22894 whole entry): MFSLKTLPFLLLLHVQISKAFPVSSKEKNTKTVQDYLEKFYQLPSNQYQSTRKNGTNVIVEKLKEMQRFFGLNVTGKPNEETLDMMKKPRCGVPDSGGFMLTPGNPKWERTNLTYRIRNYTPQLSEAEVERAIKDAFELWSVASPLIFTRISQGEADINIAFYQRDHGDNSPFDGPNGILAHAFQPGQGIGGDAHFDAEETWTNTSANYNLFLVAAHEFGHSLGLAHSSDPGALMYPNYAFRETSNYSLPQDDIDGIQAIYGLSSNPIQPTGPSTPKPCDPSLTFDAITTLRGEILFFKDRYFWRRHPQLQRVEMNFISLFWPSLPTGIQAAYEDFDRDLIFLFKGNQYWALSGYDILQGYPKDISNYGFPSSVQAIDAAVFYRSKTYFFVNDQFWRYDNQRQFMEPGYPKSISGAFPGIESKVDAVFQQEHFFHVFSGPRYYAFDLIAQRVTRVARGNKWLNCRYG

Compound | Ki (Matrilysin) [nM] | Ki (Interstitial collagenase) [nM] | Ki (Neutrophil collagenase) [nM] | solubility [1] [mg/mL] | Ki (Collagenase 3) [nM] | Ki [2] [nM]
COc1ccc(S(=O)(=O)N(CC(=O)NO)C[C@H](O)CO)cc1 | 9000 | 160 | 24 | 20 (≈ 59.8 mM) | 3.6 | 8
COc1ccc(S(=O)(=O)N[C@H](CO)C(=O)NO)cc1 | 823 | 143 | 9 | 20 (≈ 68.9 mM) | 2.2 | 6
COc1ccc(S(=O)(=O)N[C@@H](C(=O)NO)[C@@H](C)O)cc1 | 984 | 287 | 10 | 20 (≈ 65.7 mM) | 2.9 | 11
O=C(CN(C[C@H](O)CO)S(=O)(=O)c1ccc(-c2ccccc2)cc1)NO | 4000 | 742 | 48 | < 1 | 18 | 60
COc1ccc(S(=O)(=O)N(CC(=O)NO)CC(C)C)cc1 | 13000 | – | 9 | 20 (≈ 63.2 mM) | 3.1 | 4.3

Continued by falling Ki (Matrilysin), values first:

Ki (Matrilysin) [nM] | Ki (Interstitial collagenase) [nM] | Ki (Neutrophil collagenase) [nM] | solubility [1] [mg/mL] | Ki (Collagenase 3) [nM] | Ki [2] [nM] | Compound
3000 | 151 | 173 | 20 (≈ 68.4 mM) | 46 | 40 | O=C(CN(CCO)S(=O)(=O)c1ccc(F)cc1)NO
2000 | 286 | 9.1 | 20 (≈ 42.9 mM) | 1.7 | – | COc1ccc(S(=O)(=O)N(CCO[C@@H]2O[C@H](CO)[C@@H](O)[C@H](O)[C@H]2O)CC(=O)NO)cc1
1600 | 67 | 4.6 | 20 (≈ 57.1 mM) | 2.7 | – | O=C(CN(CCO)S(=O)(=O)c1ccc(-c2ccccc2)cc1)NO
1500 | 128 | 13 | 20 (≈ 65.7 mM) | 1 | 7.6 | COc1ccc(S(=O)(=O)N(CCO)CC(=O)NO)cc1
344 | 32 | 8 | 20 (≈ 54.9 mM) | 1.7 | 7 | COc1ccc(S(=O)(=O)N(C[C@H](O)CO)[C@H](CO)C(=O)NO)cc1

Source: ChEMBL document CHEMBL1629518, “Structure-based approach to nanomolar, water soluble matrix metalloproteinases inhibitors (MMPIs)” (Eur J Med Chem, 2010)
